JMJD2C inh – inhibitors of human GASC-1 (JMJD2C) demethylase; Q9H3R0; GST-JMJD2C(1-420) H3K9me3 demethylation, DELFIA europium; inhibition, % at 2.35 µM; hit rate 0.069% among 330,000; AID 2099;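 active = more than half of a compound's replicate wells show inhibition beyond 50%, single wells judged on their own value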;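 also: signal counts dimethyl H3K9 product captured on neutravidin plate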
Target sequence (Q9H3R0 1-420 limits assumed): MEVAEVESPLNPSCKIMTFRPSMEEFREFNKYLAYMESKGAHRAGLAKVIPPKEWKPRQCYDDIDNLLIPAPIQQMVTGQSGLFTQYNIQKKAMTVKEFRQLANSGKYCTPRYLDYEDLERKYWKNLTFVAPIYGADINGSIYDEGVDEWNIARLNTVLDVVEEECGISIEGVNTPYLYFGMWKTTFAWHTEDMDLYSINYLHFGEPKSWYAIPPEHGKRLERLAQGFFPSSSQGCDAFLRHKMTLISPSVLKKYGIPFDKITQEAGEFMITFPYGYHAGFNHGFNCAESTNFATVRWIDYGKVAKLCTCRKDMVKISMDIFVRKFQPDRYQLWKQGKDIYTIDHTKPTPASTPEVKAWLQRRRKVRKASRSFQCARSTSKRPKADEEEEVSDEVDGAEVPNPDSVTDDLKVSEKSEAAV
NR2E3 ag-1 – agonists of human nuclear receptor NR2E3; Q9Y5X4; GST-NR2E3/biotin-RetCOR TR-FRET, 1536-well; inhibition of corepressor binding, % at 4.78 µM; hit rate 0.12% among 320,000; AID 2300;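 active = percent inhibition above the cutoff of mean plus 3 SD of all tested compounds, set per screening campaign, cut at about 20% in these data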
Target sequence (Q9Y5X4 whole entry, looked up): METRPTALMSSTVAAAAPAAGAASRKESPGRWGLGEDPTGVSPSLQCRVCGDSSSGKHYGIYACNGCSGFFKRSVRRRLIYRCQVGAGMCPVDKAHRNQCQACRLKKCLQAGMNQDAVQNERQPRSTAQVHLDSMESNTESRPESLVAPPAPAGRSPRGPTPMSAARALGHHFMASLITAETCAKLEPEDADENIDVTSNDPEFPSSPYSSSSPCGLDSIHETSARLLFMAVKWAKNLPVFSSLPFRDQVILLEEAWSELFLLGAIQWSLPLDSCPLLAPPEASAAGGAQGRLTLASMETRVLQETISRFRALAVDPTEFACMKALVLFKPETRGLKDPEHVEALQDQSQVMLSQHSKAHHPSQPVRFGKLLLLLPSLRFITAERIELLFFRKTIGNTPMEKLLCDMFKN
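Material: NR2E3–RetCOR corepressor complex / Amount: 1.35 nM GST-NR2E3 / Medium: Tris pH 7.5 / Compound: single nominal compound dose of 4.8 µM / Incubation: 5 h at 4 °C / Technique: TR-FRET, Eu(K)-anti-GST donor, streptavidin-D2 acceptor, ex 340, em 617/671 nm / Read-out basis: percent loss of FRET ratio relative to control wells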
proKLK7 act – proKLK7 (human) activation, primary screen. activation, % at 7 µM. hit rate 0.9% among 370,000. purified proKLK7, EDANS-DABCYL substrate fluorescence; 100% is mature enzyme control, 0% vehicle;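 active = activation above the mean of all tested compounds plus 3 SD, computed per campaign excluding outliers beyond control limits, cut at about 13% in these data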
ADAM10 inh – inhibits human ADAM10; AID 720582; hit rate 0.62% among 370,000; O14672; recombinant ADAM10, EDANS/DABCYL FRET peptide cleavage, 3 h; inhibition, % at 7 µM;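 active = inhibition above a per-campaign cutoff equal to the mean of compounds falling between control-based bounds plus 3 SD, cut at about 20% in these data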
ADAM17 inh – ADAM17 inhibition, QFRET primary screen. P78536. recombinant ADAM17, EDANS/DABCYL FRET peptide cleavage. hit rate 0.83% among 370,000. inhibition, % at 6.95 µM;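 active = inhibition above the mean of compounds lying between control limits plus 3 SD, set per campaign, cut at about 8.5% in these data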
NR2E3 ag-2 – agonists of human NR2E3 nuclear receptor | inhibition of corepressor binding, % at 3.98 µM | CHO-S Gal4-NCOR/VP16-NR2E3 two-hybrid, luciferase | Q9Y5X4 | hit rate 0.35% among 360,000;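 active = inhibition above the mean of all tested compounds plus 3 SD, cut at about 70% in these data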;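 also: higher means lower luciferase signal from less NR2E3 corepressor binding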
NR2E3 ag conf – confirmation of human NR2E3 agonists; shares compounds with NR2E3 ag-2; CHO-S mammalian two-hybrid NR2E3-NCOR, luciferase luminescence; inhibition, % at 3.98 µM; hit rate 51% among 2,300; AID 624378;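 active = average inhibition above a cutoff equal to the mean inhibition of all tested compounds plus one SD, cut at about 70% in these data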
GAL4-VP16 luc – reduces GAL4-VP16 reporter signal in NR2E3 counterscreen; shares compounds with NR2E3 ag-2; CHO-S GAL4-VP16 luciferase reporter, luminescence; inhibition, % at 3.98 µM; hit rate 29% among 2,300;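 active = mean inhibition above a cutoff equal to the average over all tested compounds plus one standard deviation, cut at about 70% in these data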;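 also: luciferase from a UAS reporter driven by GAL4-VP16 transactivation; higher means less reporter light so more repression of VP16 activity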
proKLK7 act conf – confirmation of human kallikrein-7 zymogen activators; shares compounds with proKLK7 act; purified proKLK7, EDANS-DABCYL substrate fluorescence; scaled: vehicle 0, mature enzyme 100; activation, % at 7 µM; hit rate 68% among 3,200; AID 686949;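 active = activation, as change over the incubation, above the mean of all tested compounds plus 3 SD, cut at about 13% in these data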
EDANS-DABCYL int – optically interferes with EDANS-DABCYL signal, flagging KLK7 hits | shares compounds with proKLK7 act | EDANS-DABCYL substrate fluorescence interference, no enzyme, 4 h; solvent 0%, active enzyme control 100% | activation, % at 7 µM | hit rate 80% among 3,200 | AID 686952;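 active = activation above the all-compound mean plus 3 SD, ignoring values outside control-based bounds, cut at about 4.8% in these data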;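 also: value is the 4 h activation minus the activation read at time zero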
K7 EDANS ctr – EDANS fluorescence interference in dose response, no enzyme; hit rate 20% among 250; AID 720493; EC50, µM; EDANS-DABCYL peptide fluorescence interference; shares compounds with proKLK7 act;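 active = compounds that raise the fluorescence signal in this interference counterscreen, with EC50 at or below 10 µM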;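 also: intact quenched peptide substrate alone read at 355 nm excitation and 520 nm emission; signal is fluorescence gain from T0 to T4 after four hours at room temperature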
ADAM10 confirm – human ADAM10 inhibition, confirmation. shares compounds with ADAM10 inh. ADAM10 QFRET peptide cleavage, EDANS fluorescence. inhibition, % at 6.95 µM. hit rate 1% among 2,100;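 active = inhibition above about 20% chosen separately for each screening run, limit read from the data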
ADAM17 ctr – inhibits human ADAM17 in ADAM10 exosite counter-screen; inhibition, % at 6.95 µM; hit rate 0.5% among 2,100; shares compounds with ADAM10 inh; ADAM17 QFRET peptide cleavage, EDANS fluorescence; AID 743214;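 active = mean triplicate inhibition above the solvent-only control wells' mean plus 3 SD, cut at about 12% in these data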
ADAM10 ctr – inhibits human ADAM10 in ADAM17 exosite counter-screen; shares compounds with ADAM17 inh; recombinant ADAM10, EDANS/DABCYL FRET peptide cleavage, 3 h; inhibition, % at 6.95 µM; hit rate 47% among 2,900;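 active = mean inhibition over the triplicate runs exceeds the activity threshold set in the earlier primary screen, cut at about 20% in these data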
ADAM17 confirm – human ADAM17 inhibition, confirmation | recombinant ADAM17, EDANS/DABCYL QFRET peptide cleavage | inhibition, % at 6.95 µM | shares compounds with ADAM17 inh | AID 743257 | hit rate 65% among 2,900;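 active = mean inhibition across replicates above the hit cutoff set in the primary screen, cut at about 8.5% in these data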
Each line names hits and unclear results; the compound was inactive in the other large screens (follow-up assays come after a bar, where shown). In the library only some 2.5% were active in any assay of this set; here they are far more common.

Cc1ccc(C2C(/C=C3/SC(=S)NC3=O)=C(c3cccs3)Oc3ccccc32)cc1 (stereo unspecified)	ADAM10 inh 20, NR2E3 ag-2 74 | NR2E3 ag conf 87 | GAL4-VP16 luc inactive | ADAM10 confirm inactive | ADAM17 ctr inactive
CN(CC(=O)Nc1ccc(Cl)c(C(F)(F)F)c1)CC(=O)NC1CCCCC1	none (no result: proKLK7 act, ADAM10 inh, ADAM17 inh) | NR2E3 ag conf inactive | GAL4-VP16 luc inactive
N#Cc1cccc(C(=O)Nc2cccc(S(=O)(=O)N3CCCC3)c2)c1	none
COc1ccc([N+](=O)[O-])cc1NC(=O)C(C)Sc1nc(C)c(C)c(C)n1 (stereo unspecified)	none
CCN(CC)c1ccc(C(=C2C=CC(=[N+](CC)CC)C=C2)c2ccc(N(CC)CC)cc2)cc1	ADAM10 inh 23, NR2E3 ag-2 101 (no result: JMJD2C inh, NR2E3 ag-1) | NR2E3 ag conf 99 | GAL4-VP16 luc 92 | ADAM10 confirm inactive | ADAM17 ctr inactive
CCC1(C)Cc2ccccc2-c2nc(NCCO)n(-c3ccccc3)c(=O)c21 (stereo unspecified)	JMJD2C inh inconclusive, proKLK7 act 26 | proKLK7 act conf inactive | EDANS-DABCYL int inactive
Nc1ccc(-c2nc3ccc(C(=O)O)cc3s2)cc1	proKLK7 act 79.3 | proKLK7 act conf 75.3 | EDANS-DABCYL int 76.2
NC(=O)c1ccccc1NC(=O)c1ccc2ccccc2c1	proKLK7 act 14.9 | proKLK7 act conf inactive | EDANS-DABCYL int inactive
C[C@@H]1CN([C@H](C)CO)C(=O)c2ccccc2-c2ccccc2CO[C@@H]1CN(C)C(=O)Nc1ccccc1	none (no result: JMJD2C inh, NR2E3 ag-1, NR2E3 ag-2)
Cc1ccc(S(=O)(=O)N2[C@@H](c3cccc(Cl)c3)C(C(=O)O)=CC[C@H]2c2ccc(C(C)C)cc2)cc1	ADAM17 inh 9.0, NR2E3 ag-2 72.5 | NR2E3 ag conf inactive | GAL4-VP16 luc inactive | ADAM10 ctr 26.2 | ADAM17 confirm 14.3
CC1(C(=O)NS(=O)(=O)c2cccc(F)c2)CCN1C(=O)C1(c2ccc(Cl)cc2)CCC1 (stereo unspecified)	none (no result: JMJD2C inh, NR2E3 ag-1)
O=[N+]([O-])c1cc(Cl)c(O)c2ncccc12	ADAM17 inh 10, NR2E3 ag-2 103 (no result: JMJD2C inh, NR2E3 ag-1) | NR2E3 ag conf 99 | GAL4-VP16 luc 71 | ADAM10 ctr inactive | ADAM17 confirm 11
Cc1cc(Cn2nnc3ccccc32)c(O)c(C(C)(C)C)c1	NR2E3 ag-2 80 | NR2E3 ag conf inactive | GAL4-VP16 luc inactive
Cc1ccc(S(=O)(=O)C(C#N)c2nc3ccccc3nc2OCCO)cc1 (stereo unspecified)	none
CC(=O)Nc1ccc2nc(NC(=O)c3cccs3)sc2c1	none
COc1ccc(NC(=O)c2sc(=O)n(Cc3ccc(SC)cc3)c2C)cc1OC	none (no result: JMJD2C inh, NR2E3 ag-1)
CCOc1ccc(S(=O)(=O)N(C)CC(=O)NC2CCCC2)cc1	none
Cc1ccccc1S(=O)(=O)N1[C@@H](c2ccc(Br)cc2)C(C(=O)O)=CC[C@H]1c1ccc(Cl)cc1	ADAM17 inh 9.3, NR2E3 ag-2 78.8 (no result: JMJD2C inh, NR2E3 ag-1) | NR2E3 ag conf inactive | GAL4-VP16 luc inactive | ADAM10 ctr inactive | ADAM17 confirm 8.7
COC(=O)c1cc2c(c3c4cc(C)ccc4n(S(=O)(=O)c4ccc(C)cc4)c13)C(=O)N(C)C2	none (no result: JMJD2C inh, NR2E3 ag-1, NR2E3 ag-2)
CCc1ccccc1N1CSC2=C(C#N)C(c3cc(OC)c(OC)cc3OC)CC(=O)N2C1 (stereo unspecified)	none
CCOC(=O)c1[nH]c2ccccc2c1NC(=S)Nc1cccc(C)c1	none
O=C(c1cccc(F)c1F)N(Cc1ccccn1)CC1CCCO1 (stereo unspecified)	none (no result: JMJD2C inh, NR2E3 ag-1, NR2E3 ag-2)
O=C(NCCc1cccs1)C1CC(c2cccc([N+](=O)[O-])c2)=NO1 (stereo unspecified)	none
COc1ccccc1NC(=O)COC(=O)c1[nH]c(=O)[nH]c(=O)c1N	JMJD2C inh 53, proKLK7 act 84 (no result: NR2E3 ag-1) | proKLK7 act conf 120 | EDANS-DABCYL int 121
O=C(O)c1ccc2nc(-c3ccccc3)sc2c1	none
CNS(=O)(=O)c1ccc2c3c(cccc13)C(=O)N2C	proKLK7 act 35 | proKLK7 act conf 55 | EDANS-DABCYL int 66
CCCCn1c(=NC(=O)c2ccco2)c(C(=O)OCC)cc2c(=O)n3ccccc3nc21	proKLK7 act 50 | proKLK7 act conf 21 | EDANS-DABCYL int 21
CCCCNC(=O)C1C(c2ccc(C(F)(F)F)cc2)=Nc2ccccc2N1C(=O)c1ccc2nc(C)[nH]c2c1 (stereo unspecified)	proKLK7 act 92 (no result: JMJD2C inh, NR2E3 ag-1, NR2E3 ag-2) | proKLK7 act conf inactive | EDANS-DABCYL int inactive
Cc1cccc(CN2CCN(C3CN(Cc4cn(Cc5ccc(C(F)(F)F)cc5)nn4)S(=O)(=O)C3)CC2)c1 (stereo unspecified)	none (no result: JMJD2C inh, NR2E3 ag-1, NR2E3 ag-2)
Cc1ccc2nc(-c3ccc(NC(=O)CSc4nnc(-c5ccccc5)n4Cc4ccco4)cc3)sc2c1	proKLK7 act 127.7 (no result: JMJD2C inh, NR2E3 ag-1, NR2E3 ag-2) | proKLK7 act conf 297.2 | EDANS-DABCYL int 333.1
O=C(OC1CCOC1=O)c1cc(-c2cccs2)nc2ccccc12 (stereo unspecified)	proKLK7 act 275 | proKLK7 act conf 139 | EDANS-DABCYL int 189
Cc1ccc(C)c(NC(=O)CN(C)C(=O)Cc2ccc(Cl)cc2Cl)c1	none
O=[N+]([O-])c1cc(CN2CCN(c3ccccc3)CC2)c(O)c2ncccc12	ADAM10 inh 20, NR2E3 ag-2 83 | NR2E3 ag conf 74 | GAL4-VP16 luc inactive | ADAM10 confirm inactive | ADAM17 ctr inactive
CC(C)NC(=O)c1cc2c(=O)n3ccccc3nc2s1	proKLK7 act 75.5 | proKLK7 act conf 75.4 | EDANS-DABCYL int 81.4
CCc1cc2c(=O)c(-c3nc4ccccc4n3C)c(C)oc2c(CN(CC)CC)c1O	proKLK7 act 16 | proKLK7 act conf inactive | EDANS-DABCYL int 11
COC(=O)c1cc(-c2ccc(C)cc2)c(=O)n2c1CCC2	none (no result: JMJD2C inh, NR2E3 ag-1, NR2E3 ag-2)
